The record followed here is article PMC11127568 (ACS infectious diseases, 2024).

The subject of assay [1] is B. duncani. Nature of the assay: microbe, parasite or virus in culture. The assay is classed as cell-based, Babesia duncani (WA1). The conditions noted are these: read-out: IC50 B. duncani.
The test system of assay [2] is human cell lines (HeLa, HepG2, HEK, and HCT116). The experiment in a line: Drug cytotoxicity evaluation. The assay is classed as cell-based. The conditions noted are these: 48 h, read-out: IC50 Human cell lines.
The test system of assay [3] is B. duncani. Nature of the assay: In vitro drug-drug interaction with atovaquone by isobologram analysis. It is filed as cell-based, Babesia duncani. The conditions noted are these: combination with atovaquone; for Mode of Interaction: isobologram analysis. The gist of the method:
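B. duncani WA1 grown in A+ human RBCs, DMEM/F12, 5% hematocrit. […] SYBR Green I lysis read-out (ex 497/em 520 nm). FIC50 = IC50 in combination/IC50 alone, summed; ΣFIC50 <0.8 synergy, 0.8–<1.4 additive, ≥1.4 antagonism. ≥2 independent experiments, triplicates.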

Assay [4] concerns B. duncani. Nature of the assay: In vivo efficacy in B. duncani lethal infection model in C3H/HeJ mice. Details: species or system mouse (C3H/HeJ). The following applies: for Survival after monotherapy: lethal B. duncani infection, 10 mg/kg oral daily DPI 3 to 7. The gist of the method:
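Female C3H/HeJ mice (6 weeks, 5 per group) were infected intravenously with 1×10³ B. duncani WA1-infected RBCs. Oral gavage was given daily on DPI 3–7 with 100 μl PEG 400 vehicle or test compound at 10 mg/kg. Parasitemia came from Giemsa-stained thin blood smears, with at least 3000 RBCs counted, followed to DPI 84. Survival by Kaplan-Meier.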

The test system of another assay is B. microti. Nature of the assay: In vivo efficacy in B. microti chronic infection model in CB.17/SCID mice. Further details: species or system mouse (CB.17/SCID). The following applies: SCID mice, 10 mg/kg oral.
Setting [5] is: B. duncani, 10 mg/kg oral DPI 3 to 7.

Where two headings read alike, the source gives them in different places.

For orientation: IC50 means the concentration that gives 50% inhibition. As for `O=C1C(O)=C([C@H]2CC[C@H](c3ccc(Cl)cc3)CC2)C(=O)c2ccccc21` [Atovaquone, reference compound], the half-maximal inhibitory concentration (IC50) with B. duncani [1] (Babesia duncani, Erythrocyte, in Homo sapiens, 62 h) is 72 ± 6 nM; in assay [2] it was 5000 nM.

Regarding `COc1cc2[nH]c(C)c(-c3ccc(-c4ccc(OC(F)(F)F)cc4)cc3)c(=O)c2cc1Cl` [ELQ-596], in the assay with B. duncani [3], the “Mode of Interaction” value was “additive (0.8 ≤ ΣFIC50 < 1.4 = additive)”. The IC50 in the assay on B. duncani [1] was found to be 32 ± 4.9 nM.

For the molecule `CCOC(=O)OCOc1c(-c2ccc(-c3ccc(OC(F)(F)F)cc3)cc2)c(C)nc2cc(OC)c(Cl)cc12` [ELQ-598], the “Parasites on Giemsa-stained thin-blood smears on monitoring until DPI 84” value in the assay on B. duncani [4] (setting [5]) is reported as “no parasites could be detected”. Further, in the assay on B. duncani [4], the Survival after monotherapy result is “survival of these mice for the duration of study”. Besides, the “Mode of Interaction” value in the assay with B. duncani [3] is “additive (0.8 ≤ ΣFIC50 < 1.4 = additive)”. Moreover, the IC50 in the assay on B. duncani [1] stood at 37 ± 2.2 nM.

For `COc1cc2[nH]c(C)c(-c3ccc(-c4ccc(OC(F)(F)F)cc4)cc3)c(=O)c2cc1F` [ELQ-650], the “Mode of Interaction” value in the assay with B. duncani [3] is “additive (0.8 ≤ ΣFIC50 < 1.4 = additive)”. Besides, in the assay with B. duncani [1], the 50% inhibitory concentration (IC50) turned out to be 22 ± 4.9 nM.

On to `CCOC(=O)OCOc1c(-c2ccc(-c3ccc(OC(F)(F)F)cc3)cc2)c(C)nc2cc(OC)c(F)cc12` [ELQ-672], for which, in the assay with B. duncani [4] (setting [5]), the Day parasites emerged is reported as 16 DPI and the “Parasitemia at DPI 19” value is on record as 8%. Besides, the Survival after monotherapy result in the assay with B. duncani [4] is on record as “animals ultimately succumbing to infection”. For the same molecule, the “Mean FIC value (Σ FIC50)” value in the assay with B. duncani [3] (B. duncani in human red blood cells, fixed ratio method) is given as 0.5. Also, the “Mode of Interaction” value with B. duncani [3] is recorded as “synergistic”. In the assay on B. microti (vehicle DPI 17), this molecule showed a Day parasites emerged of 21 DPI. Moreover, the “Day peak parasitemia reached” value in the assay with B. microti (vehicle DPI 21) came to 31 DPI. Also, the concentration for half-maximal inhibition (IC50) in the assay with B. duncani [1] stood at 57 ± 18 nM.
